Article PMC3767132 (Organic & biomolecular chemistry, 2012)
Read-outs that look alike come from different tables or passages of the source.

Columns and labels:
hMetAP1 = hMetAP1 (Homo sapiens, UniProt P53582); assay: human MetAP1 enzyme assay; assay type: biochemical; conditions: for IC50: 10 μM Co2+; for b = bottom value in the dose-response curve, hMetAP1: noted only when above 15%
hMetAP2 = hMetAP2 (Homo sapiens, UniProt P50579); assay: human MetAP2 enzyme assay; assay type: biochemical
HUVEC [1] = assay: HUVEC proliferation assay using [3H]-thymidine incorporation; assay type: cell-based, human
SIRT1 = assay: Immunoblot of Ac-p53; assay type: cell-based, human; conditions: for Immunoblot Ac-p53: compound treated HUVEC lysates, 24 h, signal relative to DMSO = 1.0
How it was run: (§1)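 HUVEC were exposed to test compound for 24 h, typically at 5 μM (some up to 10 μM), with DMSO as negative control. Lysates were immunoblotted for Met-14-3-3γ, 14-3-3γ, Ac-p53 and total p53. Band densities were taken as Met-14-3-3γ/14-3-3γ and Ac-p53/p53 per lane, relative to DMSO = 1.0. Ac-p53 was scored −(<2.0), +(2.0–7.0), ++(7.1–11.6), +++(>11.6).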

MetAP = assay: Immunoblot of Met-14-3-3γ; assay type: cell-based, human; conditions: for Immunoblot Met-14-3-3γ: compound treated HUVEC lysates, 24 h, signal relative to DMSO = 1.0
How it was run: as §1

[2] = Metal complexation by UV-vis spectra in MetAP assay buffer; assay type: physicochemical; conditions: 10 μM in MetAP assay buffer
How it was run: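 UV–vis absorption spectra recorded for the test compound at 10 μM in MetAP assay buffer, without and with metal ions. Metals were added as MnCl2 or CoCl2 at 10 μM, a buffer and metal level chosen to emulate the enzyme assay. Complexation was read as shifts in λmax and changes in band intensity.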

HeLa = HeLa proliferation assay, 3H-T uptake; assay type: cell-based; conditions: Homo sapiens, HeLa, read-out: IC50 3H-T Uptake HeLa
Jurkat-T = assay: Jurkat T proliferation assay, 3H-T uptake; assay type: cell-based; conditions: Homo sapiens, Jurkat, read-out: IC50 3H-T Uptake Jurkat-T
HUVEC [3] = assay: HUVEC cell-viability assay using calcein-AM; assay type: cell-based, human; conditions: Homo sapiens, HUVEC, read-out: IC50 Calcein-AM HUVEC
HFF = HFF cell-viability assay using calcein-AM; assay type: cell-based, human; conditions: for IC50: Homo sapiens, HFF, read-out: IC50 Calcein-AM HFF
HUVEC [4] = assay: Cytotoxicity seen on treatment of HUVEC for immunoblotting; assay type: cell-based, human; conditions: 0.5 μM for 24 h
HUVEC [5] = assay: DCF-DA assay of ROS levels in HUVEC; assay type: cell-based, human; conditions: HUVEC treated with 10 μM, data not shown
sirtuin 1 (SIRT1) = conditions: read-out: IC50 SIRT1; cited from earlier work
[6] = read-out: IC50 hMetAP1, enzyme assay
[7] = read-out: IC50 hMetAP2, enzyme assay, 10 μM Mn2+
[8] = Homo sapiens, HUVEC, read-out: IC50 HUVEC
[9] = Homo sapiens, HUVEC, read-out: IC50 HUVEC, proliferation, 3H-T uptake
[10] = up to 10 μM, HUVEC, data not shown

Sequence of hMetAP2 (P50579 whole entry): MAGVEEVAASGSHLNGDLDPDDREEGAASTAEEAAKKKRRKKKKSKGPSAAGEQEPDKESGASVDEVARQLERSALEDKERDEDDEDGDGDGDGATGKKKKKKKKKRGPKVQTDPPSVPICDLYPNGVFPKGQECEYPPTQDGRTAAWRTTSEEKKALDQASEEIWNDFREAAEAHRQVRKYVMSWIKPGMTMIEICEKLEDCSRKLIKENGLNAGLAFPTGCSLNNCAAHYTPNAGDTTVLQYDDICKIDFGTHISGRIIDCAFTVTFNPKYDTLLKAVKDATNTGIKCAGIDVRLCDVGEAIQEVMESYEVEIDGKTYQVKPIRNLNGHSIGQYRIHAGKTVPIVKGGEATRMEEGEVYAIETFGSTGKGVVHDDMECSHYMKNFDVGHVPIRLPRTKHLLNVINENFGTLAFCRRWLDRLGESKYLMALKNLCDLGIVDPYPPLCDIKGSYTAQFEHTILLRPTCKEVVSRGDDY

Row | Structure (SMILES) | Immunoblot Ac-p53 (SIRT1) | Immunoblot Met-14-3-3γ (MetAP) | complexation with Mn2+ and Co2+ ions (UV-vis) [2] | IC50 (hMetAP1; IC50 hMetAP1, enzyme assay) | IC50 (hMetAP2) | IC50 (HUVEC [1]; [8]) | IC50 (HeLa) | IC50 (Jurkat-T) | IC50 (HUVEC [3]) | b = bottom value of the curve, Calcein-AM HFF (HFF) | IC50 (HFF) | further results
1 | O=C(Nc1ccc(O)c2ncccc12)c1ccccc1 [Entry 40] | +++ (+++, >11.6) | + (+, ≥1.5) | signs of complex formation |  |  |  |  |  |  |  |  | IC50 (hMetAP1; [6]): 6450 nM; IC50 (hMetAP2; [7]): > 40000 nM; IC50 (HUVEC [1]; read-out: IC50 HUVEC, proliferation, 3H-T uptake): 789 ± 110 nM
2 | Cc1ccc(S(=O)(=O)Nc2ccc(N=O)c3cccnc23)cc1 [Entry 54, 4-methyl-N-(5-nitrosoquinolin-8-yl)benzene-sulfonamide] | − (−, <2.0) | + (+, ≥1.5) | formation of chelates | 10500 ± 900 nM | > 15000 nM | 204 ± 20 nM | 590 ± 100 nM | 450 ± 50 nM | 1320 ± 200 nM | 22% | 782 ± 130 nM | b = bottom value in the dose-response curve, hMetAP1 (hMetAP1): 18%
3 | O=C(Nc1cc(Cl)cc(Cl)c1)Oc1ccc(Cl)c2cccnc12 [Entry 24, 5-Chloroquinolin-8-yl 3,5-dichlorophenylcarbamate] |  |  | lack of complexation | > 15000 nM | 24 ± 7 nM |  |  |  | 746 ± 190 nM | 17% | 2690 ± 500 nM | IC50 (HUVEC [1]; [9]): 324 ± 60 nM; cytotoxicity in HUVEC (HUVEC [4]): not enough cells were left
4 | O=Nc1ccc(O)c2ncccc12 [Entry 33, 5-nitrosoquinolin-8-ol] | + (+, 2.0–7.0) | − (−, >1.5) |  | > 15000 nM | > 50000 nM | 364 ± 200 nM | 640 ± 200 nM | 360 ± 70 nM | 3720 ± 800 nM | 17% | 9080 ± 1200 nM | ROS levels (DCF-DA) (HUVEC [5]): failed to observe any significant increase; affinity for Mn2+ (UV-vis) [2]: very little affinity
5 | O=[N+]([O-])c1ccc(O)c2ncccc12 [Entry 5, Nitroxoline, reference compound] | ++ (++, 7.1–11.6) | + (+, ≥1.5) |  |  |  |  | 3970 ± 900 nM | 1580 ± 300 nM | 5130 ± 1200 nM | 21% | 3690 ± 1000 nM | inhibition at 10 µM (hMetAP2; read-out: inhibition of MetAP2 activity in HTS): > 90%; IC50 (HUVEC [1]; [9]): 1900 ± 300 nM; IC50 (sirtuin 1 (SIRT1)): 20200 nM
6 | Cc1ccc(S(=O)(=O)Nc2ccc([N+](=O)[O-])c3cccnc23)cc1 [Entry 55, 4-methyl-N-(5-nitroquinolin-8-yl)benzene-sulfonamide] | − (−, <2.0) | − (−, >1.5) |  | 21000 nM | > 15000 nM | 305 ± 70 nM | 1030 ± 200 nM | 820 ± 150 nM | 1460 ± 210 nM | 21% | 783 ± 110 nM | b = bottom value in the dose-response curve, hMetAP1 (hMetAP1): 19%; effect on the levels of Ac-p53 (SIRT1; [10]): no effect; effect on the levels of Met-14-3-3γ (MetAP; [10]): no effect
7 | CN(C)S(=O)(=O)Oc1ccc([N+](=O)[O-])c2cccnc12 [Entry 48, 5-nitroquinolin-8-yl dimethylsulfamate] | +++ (+++, >11.6) | + (+, ≥1.5) | does form chelates |  |  | 770 ± 100 nM | 2410 ± 800 nM | 1730 ± 200 nM | 4210 ± 1400 nM | 23% | 2260 ± 300 nM | IC50 (hMetAP1; [6]): > 15000 nM; IC50 (hMetAP2; [7]): 57 ± 15 nM; concentration of maximal sirtuin inhibition (biphasic mode) (SIRT1; HUVEC immunoblot, Ac-p53): around 2 μM
